# Like-named read-outs stand apart in the source and are kept apart here.
# Legend:
# Human Coronavirus (229E) = experiment: CPE reduction assay in HEL cells; assay type: cell-based; conditions: read-out: Antiviral EC50, Human Coronavirus (229E)
# [1] = tested on: Klebsiella aerogenes (NCIM-2098); experiment: Agar disk diffusion, inhibition zone; assay type: cell-based; conditions: 100 µg/8 mm disc, triplicate, mean ± SD
# [2] = tested on: Aspergillus fumigatus (NCIM 2081); experiment: Agar disk diffusion, inhibition zone; assay type: cell-based; conditions: 100 µg/8 mm disc, triplicate, mean ± SD
# Influenza B B/Ned/537/05 = experiment: CPE reduction assay in MDCK cells; assay type: cell-based; conditions: Influenza B virus, read-out: Antiviral EC50, Influenza B B/Ned/537/05, MTS
# [3] = tested on: Aspergillus niger (NCIM 2191); experiment: Agar disk diffusion, inhibition zone; assay type: cell-based; conditions: 100 µg/8 mm disc, triplicate, mean ± SD
# Outline: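 For the fungal strain, discs soaked in test compound solution (DMSO stock diluted with distilled water) sat on seeded Mueller-Hinton agar. Clotrimazole was the reference. Incubation ran 48 h at 35 °C, in triplicate. Zone of growth inhibition recorded in mm as the mean diameter around each disc.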
# [4] = tested on: Staphylococcus aureus (ATCC 29213); experiment: MIC, broth microdilution; assay type: cell-based; conditions: ATCC29213, read-out: Minimum inhibitory concentration (MIC), SA
# Outline: (§1)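 Antibacterial MICs by CLSI broth microdilution in Mueller-Hinton broth. Test compounds and standard drugs are serially diluted two-fold from 512 to 0.25. The bacterial broth culture is grown 2-6 h to a 0.5 McFarland turbidity, then adjusted with sterile solution to the final inoculum.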
# Yellow Fever virus = experiment: microbe, parasite or virus in culture; assay type: cell-based; conditions: Yellow fever virus, Vero, read-out: Antiviral EC50, Yellow Fever virus
# Para-influenza-3 virus = experiment: CPE reduction assay in Vero cells; assay type: cell-based, Parainfluenza-3 virus; conditions: Vero, read-out: Antiviral EC50, Para-influenza-3 virus
# Punta Toro virus = experiment: CPE reduction assay in Vero cells; assay type: cell-based; conditions: read-out: Antiviral EC50, Punta Toro virus
# [5] = tested on: Influenza A/H3N2 A/HK/7/87; experiment: CPE reduction assay in MDCK cells; assay type: cell-based; conditions: Influenza A virus
# [6] = tested on: Pseudomonas aeruginosa (MCCB 0035); experiment: Agar disk diffusion, inhibition zone; assay type: cell-based; conditions: 100 µg/8 mm disc, triplicate, mean ± SD
# [7] = tested on: Bacillus cereus (NCIM-2458); experiment: Agar disk diffusion, inhibition zone; assay type: cell-based; conditions: 100 µg/8 mm disc, triplicate, mean ± SD
# [8] = tested on: Escherichia coli (ATCC 8739); experiment: Agar disk diffusion, inhibition zone; assay type: cell-based; conditions: 100 µg/8 mm disc, triplicate, mean ± SD
# Outline: (§2)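 Agar disk diffusion on Mueller-Hinton agar plates seeded with a standard bacterial suspension. Test compound stock in DMSO, diluted with distilled water; 8 mm sterile filter-paper discs soaked in the solution. Ampicillin was the reference. Plates incubated at 35 °C for 24 h, in triplicate. Read-out is the average inhibition-zone diameter (mm) around each disc.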
# [9] = tested on: Lactobacillus casei (NCIM-2651); experiment: Agar disk diffusion, inhibition zone; assay type: cell-based; conditions: 100 µg/8 mm disc, triplicate, mean ± SD
# [10] = tested on: Aspergillus fumigatus (NCIM 2081); experiment: MIC, broth microdilution; assay type: cell-based; conditions: NCIM2081, read-out: Minimum inhibitory concentration (MIC), AF
# Outline: (§3)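 Antifungal MICs by CLSI broth microdilution in Sabouraud liquid medium. Test compounds and standard drugs are serially diluted two-fold from 512 to 0.25. The fungal broth culture is grown 24 h at 35 °C to a 0.5 McFarland turbidity, then adjusted with sterile solution to the final inoculum.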
# Vaccinia virus = experiment: microbe, parasite or virus in culture; assay type: cell-based; conditions: Orthopoxvirus vaccinia, HEL, read-out: Antiviral EC50, Vaccinia virus
# [11] = tested on: Candida albicans (NCIM 2087); experiment: MIC, broth microdilution; assay type: cell-based; conditions: NCIM2087, read-out: Minimum inhibitory concentration (MIC), CA
# Outline: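 CLSI broth microdilution in Sabouraud liquid medium, with test compound two-fold serially diluted from 512 to 0.25. Fungal broth culture grown 24 h at 35 °C to 0.5 McFarland turbidity, then adjusted with sterile solution to a final […] inoculum. MIC expressed in µg/mL.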
# [12] = tested on: Escherichia coli (ATCC 8739); experiment: MIC, broth microdilution; assay type: cell-based; conditions: ATCC8739, read-out: Minimum inhibitory concentration (MIC), EC
# Outline: (§4)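 Broth microdilution per CLSI in Mueller-Hinton broth, using two-fold serial dilutions of test compound and reference drugs from 512 to 0.25. Bacterial broth cultures were grown 2-6 h to 0.5 McFarland turbidity, then diluted with sterile solution to the final inoculum. MIC is reported in µg/mL.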
# [13] = tested on: Streptococcus pneumonia (ATCC 49619); experiment: Agar disk diffusion, inhibition zone; assay type: cell-based; conditions: 100 µg/8 mm disc, triplicate, mean ± SD
# [14] = tested on: Candida albicans (NCIM 2087); experiment: Agar disk diffusion, inhibition zone; assay type: cell-based; conditions: 100 µg/8 mm disc, triplicate, mean ± SD
# [15] = tested on: Cryptococcus neoformans (ATCC 9011); experiment: MIC, broth microdilution; assay type: cell-based; conditions: ATCC9011, read-out: Minimum inhibitory concentration (MIC), CN
# Outline: as §3
# Vero cells = conditions: Vero cell cultures; microscopically detectable alteration of normal cell morphology
# [16] = tested on: Aspergillus niger (NCIM 2191); experiment: MIC, broth microdilution; assay type: cell-based; conditions: NCIM2191, read-out: Minimum inhibitory concentration (MIC), AN
# Outline: as §3
# Reovirus-1 = experiment: CPE reduction assay in Vero cells; assay type: cell-based; conditions: read-out: Antiviral EC50, Reovirus-1
# Adeno virus-2 = experiment: CPE reduction assay in HEL cells; assay type: cell-based; conditions: read-out: Antiviral EC50, Adeno virus-2
# [17] = tested on: Influenza A/H1N1 A/Ned/378/05; experiment: CPE reduction assay in MDCK cells; assay type: cell-based; conditions: Influenza A virus
# [18] = tested on: Pseudomonas aeruginosa (MCCB 0035); experiment: MIC, broth microdilution; assay type: cell-based; conditions: read-out: Minimum inhibitory concentration (MIC), PA
# Outline: as §4
# [19] = tested on: Cryptococcus neoformans (ATCC 9011); experiment: Agar disk diffusion, inhibition zone; assay type: cell-based; conditions: 100 µg/8 mm disc, triplicate, mean ± SD
# [20] = tested on: Human embryonic lung (HEL) cells; conditions: HEL cell cultures; microscopically detectable alteration of normal cell morphology
# [21] = tested on: Staphylococcus aureus (ATCC 29213); experiment: Agar disk diffusion, inhibition zone; assay type: cell-based; conditions: 100 µg/8 mm disc, triplicate, mean ± SD
# Outline: as §2
# [22] = tested on: Madin Darby canine kidney (MDCK) cells; conditions: dog
# [23] = tested on: Salmonella typhimurium (NCIM-2501); experiment: Agar disk diffusion, inhibition zone; assay type: cell-based; conditions: 100 µg/8 mm disc, triplicate, mean ± SD
# [24] = tested on: Klebsiella aerogenes (NCIM-2098); experiment: MIC, broth microdilution; assay type: cell-based; conditions: NCIM2098, read-out: Minimum inhibitory concentration (MIC), KA
# Outline: as §1
# Sindbis virus = experiment: CPE reduction assay in Vero cells; assay type: cell-based; conditions: read-out: Antiviral EC50, Sindbis virus
# [25] = tested on: Bacillus cereus (NCIM-2458); experiment: MIC, broth microdilution; assay type: cell-based; conditions: NCIM2458, read-out: Minimum inhibitory concentration (MIC), BC
# Outline: as §4
# MT4 cells = conditions: MT4 cell cultures; colorimetric MTT cell viability assay
# Coxsackie virus B4 = experiment: CPE reduction assay in Vero cells; assay type: cell-based; conditions: Enterovirus B, read-out: Antiviral EC50, Coxsackie virus B4
smiles,measurement,setting,value
"Cc1ccc(S(=O)(=O)N2C(=O)CSC2c2ccccc2[N+](=O)[O-])cc1 (stereo not drawn) [5o, 3-[(4-Methylphenyl)sulfonyl]-2-(2-nitrophenyl)-1,3-thiazolidin-4-one]",EC50,Human Coronavirus (229E),> 100 µM
same,"Diameter of growth inhibition zone, KA",[1],12 ± 0.34 mm
same,"Diameter of growth inhibition zone, AF",[2],18 ± 0.9 mm
same,EC50,Influenza B B/Ned/537/05,> 100 µM
same,"Diameter of growth inhibition zone, AN",[3],19 ± 1.5 mm
same,MIC,[4],16 µg/mL
same,EC50,Yellow Fever virus,> 100 µM
same,EC50,Para-influenza-3 virus,> 100 µM
same,EC50,Punta Toro virus,> 100 µM
same,EC50,"[5]; read-out: Antiviral EC50, Influenza A/H3N2 A/HK/7/87, MTS",> 100 µM
same,EC50,"[5]; read-out: Antiviral EC50, Influenza A/H3N2 A/HK/7/87, visual CPE score",> 100 µM
same,"Diameter of growth inhibition zone, PA",[6],15 ± 1.1 mm
same,"Diameter of growth inhibition zone, BC",[7],10 ± 0.6 mm
same,"Diameter of growth inhibition zone, EC",[8],16 ± 0.9 mm
same,"Diameter of growth inhibition zone, LC",[9],12 ± 0.66 mm
same,MIC,[10],16 µg/mL
same,EC50,Vaccinia virus,> 100 µM
same,MIC,[11],8 µg/mL
same,MIC,[12],16 µg/mL
same,"Diameter of growth inhibition zone, SP",[13],10 ± 1.5 mm
same,"Diameter of growth inhibition zone, CA",[14],20 ± 1.1 mm
same,MIC,[15],2 µg/mL
same,Minimum cytotoxic conc.,Vero cells,>100 µM
same,MIC,[16],16 µg/mL
same,EC50,Reovirus-1,> 100 µM
same,EC50,Adeno virus-2,> 100 µM
same,EC50,"[17]; read-out: Antiviral EC50, Influenza A/H1N1 A/Ned/378/05, MTS",> 100 µM
same,EC50,"[17]; read-out: Antiviral EC50, Influenza A/H1N1 A/Ned/378/05, visual CPE score",> 100 µM
same,MIC,[18],32 µg/mL
same,"Diameter of growth inhibition zone, CN",[19],19 ± 1.2 mm
same,Minimum cytotoxic conc.,[20],>100 µM
same,"Diameter of growth inhibition zone, SA",[21],15 ± 1.5 mm
same,"Cytotoxicity, Minimum cytotoxic conc.",[22],>100 µM
same,"Diameter of growth inhibition zone, ST",[23],10 ± 0.8 mm
same,MIC,[24],32 µg/mL
same,EC50,Sindbis virus,> 100 µM
same,MIC,[25],64 µg/mL
same,Minimum cytotoxic conc.,MT4 cells,>125 µM
same,EC50,Coxsackie virus B4,> 100 µM
